One data set concerns MCF-7 cells. In words: Cell cycle analysis of MCF-7 cells by flow cytometry. In kind it is cell-based, human. As to conditions: 200 nM, 24 and 48 h. (In general: Flow cytometry measures light scatter and fluorescence of single cells or particles in a stream.)
A further data set relates to CNS. Put plainly: NCI 60 cell panel, five-concentration assay, CNS subpanel. In kind it is cell-based. The note with it: total growth inhibition; 48 h exposure.
The test system of another data set is p53. Put plainly: Western blotting of p53 in MCF-7 cells. The data set is classed as cell-based, human. As to conditions: 5 μM. A general note: Immunoblotting shows a protein as a band on a membrane.
Another data set deals with Bax. Put plainly: Bax content in MCF-7 cells. The data set is classed as cell-based, human. The method, boiled down:
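MCF-7 cells seeded at 1×10^4 cells/cm2 on glass coverslips and treated. Then fixed in 3% p-formaldehyde, washed with 0.1 M glycine in PBS, and permeabilised in 70% ice-cold ethanol. Stained 1 h at room temperature with mouse monoclonal anti-Bax, then FITC anti-mouse IgG for 1 h, with propidium iodide for nuclei. Confocal imaging used sequential 488 and 568 nm excitation; image representative of three experiments.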

Another data set has as its system ERK1/2. Put plainly: Western blotting of ERK1/2 phosphorylation in MCF-7 cells. The data set is classed as cell-based, human. As to conditions: 5 μM, 20 h. The essentials: (§1)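 MCF-7 cells treated 20 h, then collected in 20 mM HEPES pH 7.5 with 5 mM DTT, 2 mM EDTA, 0.1% CHAPS, 0.1% Triton X-100 and protease inhibitors, and freeze-thawed twice. Extracts run on SDS-PAGE at 80 μg protein/lane and immunoblotted for total and phosphorylated ERK1/2 and Akt, p53, p21 and β-actin. Blots representative of at least three experiments.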

A further data set concerns Ovarian. In words: NCI 60 cell panel, five-concentration assay, ovarian subpanel. The data set is classed as cell-based. As to conditions: total growth inhibition; 48 h exposure.
Another data set has as its system Colon. Put plainly: NCI 60 cell panel, five-concentration assay, colon subpanel. The data set is classed as cell-based. The note with it: total growth inhibition; 48 h exposure.
Another data set has as its system Breast. Put plainly: NCI 60 cell panel, five-concentration assay, breast subpanel. As to conditions: total growth inhibition; 48 h exposure. In kind it is cell-based.
For the next data set, the system named is Renal. In words: NCI 60 cell panel, five-concentration assay, renal subpanel. The data set is classed as cell-based. The note with it: total growth inhibition; 48 h exposure.
Data set [1] relates to MCF-7 breast cancer cells. Put plainly: Growth and death of MCF-7 cells. In kind it is cell-based, human. As to conditions: 200 nM, viable cells counted daily. The method, boiled down: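 MCF-7 cells grown in RPMI 1640 with 10% FBS and 2 mM L-glutamine at 37°C, 5% CO2. Plated at 2×10^4 cells/cm2; compound added 24 h later from 10 mmol/L DMSO working solutions, with DMSO-only controls. Cells harvested with 0.11% trypsin/0.02% EDTA and counted; viability by trypan blue exclusion. Treated vs control compared by Student t-test, P<0.05.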

Another data set concerns Akt. Put plainly: Western blotting of Akt phosphorylation in MCF-7 cells. As to conditions: 5 μM, 20 h. In kind it is cell-based, human. The method, boiled down:
as §1

The subject of data set [2] is full NCI 60 cell panel. The note with it: for TGI MG-MID (mean TGI): calculated panel mean, 48 h exposure.
In the next data set the test system is NSCLC. Put plainly: NCI 60 cell panel, five-concentration assay, NSCLC subpanel. In kind it is cell-based. As to conditions: total growth inhibition; 48 h exposure.
The test system of the next data set is Melanoma. Put plainly: NCI 60 cell panel, five-concentration assay, melanoma subpanel. In kind it is cell-based. The note with it: total growth inhibition; 48 h exposure.
A further data set has as its system Leukemia. In words: NCI 60 cell panel, five-concentration assay, leukemia subpanel. As to conditions: total growth inhibition; 48 h exposure. In kind it is cell-based.
A further data set deals with p21. In words: Western blotting of p21 in MCF-7 cells. The data set is classed as cell-based, human. The note with it: 5 μM, 24 h.
Another data set has as its system Prostate. In words: NCI 60 cell panel, five-concentration assay, prostate subpanel. The data set is classed as cell-based. As to conditions: total growth inhibition; 48 h exposure.
The subject of data set [3] is full NCI 60 cell panel. Put plainly: cells. As to conditions: Homo sapiens, 48 h, read-out: GI50 MG-MID (mean GI50).

Counter-ions that a name gives are not always drawn.

A word on the CC50: it is the concentration at which the toxic effect on the cells reaches its halfway point. Consider `COc1cc2c(/C=C3/C(=O)Nc4cc(Cl)ccc43)c(Cl)n(C)c2cc1C` [Compound 12], for which, in the data set with MCF-7 cells, the “cell cycle distribution: G2/M phase” value is reported as “marked accumulation of MCF-7 cells in the G2/M phase” and the “sub-G1 peak (apoptotic cells)” value is on record as “a notable cell population was observed in a sub-G1-peak”. Also, the “TGI CNS” value in the data set on CNS is 1.20 µM. Besides, the p53 expression result in the data set with p53 (20 h) was “caused a p53 increase”. Further, the “induction of p53 (densitometry)” value in the data set with p53 (24 h) was “threefold induction of p53”. Also, the “cellular Bax by immunofluorescence microscopy” value in the data set on Bax (5 μM, 24 h) was “considerable Bax accumulation”. Also, the “increase of Bax, densitometric analysis of Western blotting” value with Bax (n=3, data not shown) was determined as 2.8 times. Moreover, the ERK phosphorylation result in the data set with ERK1/2 was “decreased ERK phosphorylation”. Further, the “TGI Ovarian” value with Ovarian was found to be 2.34 µM. Moreover, the “TGI Colon” value with Colon worked out at 0.95 µM. In addition, the “TGI Breast” value with Breast came out at 5.62 µM. Further, the “TGI Renal” value in the data set with Renal was 15.85 µM. For the same molecule, the “effect on MCF-7 cell growth (total cell number)” value in data set [1] is given as “blocked MCF-7 cell growth within 48 h”. Moreover, the Akt phosphorylation entry in the data set with Akt is “only slightly decreased”. Further, in the data set with full NCI 60 cell panel [2], half-maximal cytotoxicity (CC50) was put at 49 µM and the “TGI MG-MID (mean TGI)” value is 3.80 µM. The “TGI NSCLC” value in the data set on NSCLC was 11.48 µM. In addition, in the data set on Melanoma, the “TGI Melanoma” value was found to be 7.08 µM. For the same molecule, the “TGI Leukemia” value in the data set on Leukemia was found to be 1.74 µM. In the data set on p21, the “increase of p21 (densitometry)” value was “about 90%”.

By GI50 is commonly meant the concentration that inhibits growth by half. Consider `CC[C@]1(O)C[C@H]2CN(CCc3c([nH]c4ccccc34)[C@@](C(=O)OC)(c3cc4c(cc3OC)N(C=O)[C@H]3[C@@](O)(C(=O)OC)[C@H](OC(C)=O)[C@]5(CC)C=CCN6CC[C@]43[C@@H]65)C2)C1` [Vincristine sulfate, reference compound], for which the “TGI CNS” value with CNS was found to be 6.31 µM. In the data set with Ovarian, the “TGI Ovarian” value came to 19.95 µM. Also, in the data set with Colon, the “TGI Colon” value came to 3.98 µM. Moreover, the “TGI Prostate” value with Prostate is 6.31 µM. The “TGI Breast” value in the data set on Breast stood at 7.94 µM. Also, the GI50 with full NCI 60 cell panel [3] stood at 200 nM. For the same molecule, in the data set with Renal, the “TGI Renal” value was determined as 19.95 µM. The “TGI MG-MID (mean TGI)” value with full NCI 60 cell panel [2] was 10.00 µM. For the same molecule, the “TGI NSCLC” value in the data set with NSCLC is 15.85 µM. Besides, the “TGI Melanoma” value in the data set with Melanoma came to 7.94 µM. For the same molecule, the “TGI Leukemia” value with Leukemia came out at 15.85 µM.

The record behind these values is publication PMC2920599 (Journal of medicinal chemistry, 2010).
